According to ChEMBL document CHEMBL3862011, “Neuroprotective effects of benzyloxy substituted small molecule monoamine oxidase B inhibitors in Parkinson's disease” (Bioorg Med Chem, 2016):
Active and inactive are the calls of the source. No cut-off for these calls is given here.

Key:
[1] = system: PC-12; assay: Neuroprotective activity against 6-OHDA-induced apoptosis in rat PC12 cells assessed as late apoptotic cells at 10 uM after 24 hrs by 7-AAD/annexin V APC staining-based flow cytometric method (reference value: 4.4%); format: functional
[2] = system: PC-12; assay: Neuroprotective activity against 6-OHDA-induced apoptosis in rat PC12 cells assessed as decrease in nuclear condensation at 20 uM after 24 hrs by Hoechst 33258 staining-based fluorescent inverted microscopic method; format: functional, cell-based
How it was run: (§1)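 PC12 cells exposed to 6-OHDA or rotenone with test treatment were stained with Hoechst 33258 for 30 min, mounted on glass slides under cover slips, and examined by fluorescent inverted microscopy.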

[3] = system: PC-12; assay: Neuroprotective activity against rotenone-induced apoptosis in rat PC12 cells assessed as late apoptotic cells at 20 uM after 24 hrs by 7-AAD/annexin V APC staining-based flow cytometric method (reference value: 9.9%); format: functional
[4] = system: PC-12; assay: Neuroprotective activity against 6-OHDA-induced reactive oxygen species accumulation in rat PC12 cells after 24 hrs by DCFH-DA probe-based flow cytometric method; format: functional, cell-based
How it was run: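 PC12 cells were seeded at 2×10^5 cells/well in six-well plates and cultured with or without various concentrations of test samples for 24 h. After washing, they were loaded with DCFH-DA for 30 min at 37 °C in the dark, washed and harvested. DCF fluorescence read by flow cytometry (ex 488/em 525 nm), reported as mean fluorescence intensity.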

[5] = Cytotoxicity against rat PC12 cells assessed as cell survival at 100 uM after 24 hrs by MTT assay relative to control; format: toxicity, PC-12; conditions: read-out: Survival
[6] = system: PC-12; assay: Neuroprotective activity against rotenone-induced apoptosis in rat PC12 cells assessed as early apoptotic cells at 5 uM after 24 hrs by 7-AAD/annexin V APC staining-based flow cytometric method (reference value: 2.2%); format: functional
[7] = system: PC-12; assay: Neuroprotective activity against rotenone-induced apoptosis in rat PC12 cells assessed as early apoptotic cells at 20 uM after 24 hrs by 7-AAD/annexin V APC staining-based flow cytometric method (reference value: 2.2%); format: functional
[8] = system: PC-12; assay: Neuroprotective activity against rotenone-induced apoptosis in rat PC12 cells assessed as late apoptotic cells at 10 uM after 24 hrs by 7-AAD/annexin V APC staining-based flow cytometric method (reference value: 9.9%); format: functional
[9] = system: Mus musculus; assay: Acute toxicity in Kunming mouse assessed as mortality at 2000 mg/kg measured for 14 days; format: organism-based; conditions: in vivo, 336 h
How it was run: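 Kunming mice (20 ± 2 g), 10 per group, vehicle control group; fasted overnight, single oral dose in 0.5% CMC-Na suspension. Observed continuously for 4 h, intermittently to 24 h, then occasionally to day 14 for behaviour, mortality, food and water intake and body weight; sacrificed under ether on day 14.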

[10] = system: PC-12; assay: Neuroprotective activity against rotenone-induced apoptosis in rat PC12 cells assessed as decrease in nuclear fragmentation at 20 uM after 24 hrs by Hoechst 33258 staining-based fluorescent inverted microscopic method; format: functional, cell-based; how it was run: as §1
[11] = system: PC-12; assay: Neuroprotective activity against 6-OHDA-induced apoptosis in rat PC12 cells assessed as necrotic cells at 20 uM after 24 hrs by 7-AAD/annexin V APC staining-based flow cytometric method (reference value: 0.6%); format: functional
[12] = system: PC-12; assay: Neuroprotective activity against rotenone-induced apoptosis in rat PC12 cells assessed as necrotic cells at 20 uM after 24 hrs by 7-AAD/annexin V APC staining-based flow cytometric method (reference value: 48.6%); format: functional
[13] = system: PC-12; assay: Neuroprotective activity against 6-OHDA-induced apoptosis in rat PC12 cells assessed as early apoptotic cells at 40 uM after 24 hrs by 7-AAD/annexin V APC staining-based flow cytometric method (reference value: 42.1%); format: functional
[14] = Neuroprotective activity against rotenone-induced toxicity in rat PC12 cells assessed as cell survival at 20 uM preincubated for 24 hrs followed by rotenone addition measured after 24 hrs by MTT assay relative to control; format: functional; conditions: PC-12, read-out: Survival
How it was run: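 PC12 cells seeded 5×10^3/well, after 24 h given compound at 20 μM for 24 h at 37 °C, then exposed to 6-OHDA (40 μM) or rotenone (1 μM) for 24 h. […] Mean ± SEM of three independent experiments.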

[15] = in vitro; conditions: PAMPA
[16] = system: PC-12; assay: Neuroprotective activity against 6-OHDA-induced apoptosis in rat PC12 cells assessed as early apoptotic cells at 5 uM after 24 hrs by 7-AAD/annexin V APC staining-based flow cytometric method (reference value: 42.1%); format: functional
[17] = system: PC-12; assay: Neuroprotective activity against rotenone-induced apoptosis in rat PC12 cells assessed as necrotic cells at 40 uM after 24 hrs by 7-AAD/annexin V APC staining-based flow cytometric method (reference value: 48.6%); format: functional
[18] = system: PC-12; assay: Neuroprotective activity against 6-OHDA-induced apoptosis in rat PC12 cells assessed as viable cells at 40 uM after 24 hrs by 7-AAD/annexin V APC staining-based flow cytometric method (reference value: […]); format: functional; conditions: PC-12, 24 h, read-out: Activity
[19] = system: PC-12; assay: Neuroprotective activity against 6-OHDA-induced toxicity in rat PC12 cells assessed as increase in cell viability after 24 hrs by phase-contrast microscopic method; format: functional, cell-based
How it was run: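 PC12 cells were exposed to 5-40 μM test compound together with 40 μM 6-OHDA or 1 μM rotenone for 24 h. Viability was judged from phase-contrast images against untreated controls.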

[20] = system: PC-12; assay: Neuroprotective activity against rotenone-induced apoptosis in rat PC12 cells assessed as viable cells at 20 uM after 24 hrs by 7-AAD/annexin V APC staining-based flow cytometric method (reference value: 39.3%); format: functional; conditions: PC-12, 24 h, read-out: Activity
[21] = system: PC-12; assay: Neuroprotective activity against rotenone-induced apoptosis in rat PC12 cells assessed as late apoptotic cells at 5 uM after 24 hrs by 7-AAD/annexin V APC staining-based flow cytometric method (reference value: 9.9%); format: functional
[22] = system: PC-12; assay: Neuroprotective activity against 6-OHDA-induced apoptosis in rat PC12 cells assessed as viable cells at 5 uM after 24 hrs by 7-AAD/annexin V APC staining-based flow cytometric method (reference value: […]); format: functional; conditions: PC-12, 24 h, read-out: Activity
[23] = system: PC-12; assay: Neuroprotective activity against 6-OHDA-induced apoptosis in rat PC12 cells assessed as necrotic cells at 40 uM after 24 hrs by 7-AAD/annexin V APC staining-based flow cytometric method (reference value: 0.6%); format: functional
[24] = system: PC-12; assay: Neuroprotective activity against 6-OHDA-induced apoptosis in rat PC12 cells assessed as late apoptotic cells at 20 uM after 24 hrs by 7-AAD/annexin V APC staining-based flow cytometric method (reference value: 4.4%); format: functional
[25] = system: PC-12; assay: Neuroprotective activity against 6-OHDA-induced apoptosis in rat PC12 cells assessed as viable cells at 10 uM after 24 hrs by 7-AAD/annexin V APC staining-based flow cytometric method (reference value: […]); format: functional; conditions: PC-12, 24 h, read-out: Activity
[26] = system: PC-12; assay: Neuroprotective activity against 6-OHDA-induced apoptosis in rat PC12 cells assessed as late apoptotic cells at 5 uM after 24 hrs by 7-AAD/annexin V APC staining-based flow cytometric method (reference value: 4.4%); format: functional
[27] = system: PC-12; assay: Neuroprotective activity against 6-OHDA-induced apoptosis in rat PC12 cells assessed as viable cells at 20 uM after 24 hrs by 7-AAD/annexin V APC staining-based flow cytometric method (reference value: […]); format: functional; conditions: PC-12, 24 h, read-out: Activity

**Q.** For `O=C1CCOc2cc(OCc3ccc(F)cc3)ccc21`, which Activity [1] is on record?
**A.** Its Activity is 3.3%.

**Q.** And the Activity [2]?
**A.** Its Activity is “Active”.

**Q.** And the Activity [3]?
**A.** Its Activity is 9.5%.

**Q.** What about the Activity [4] of the same compound?
**A.** Its Activity is “Dose-dependent effect”.

**Q.** What about the viability at 24 h, 100 µM [5] of the same compound?
**A.** The viability at 24 h, 100 µM was 93.1%.

**Q.** What about the Activity [6] of the same compound?
**A.** The Activity was 3.3%.

**Q.** And the Activity [7]?
**A.** The Activity was 2.5%.

**Q.** And the Activity [8]?
**A.** The Activity was 16.1%.

**Q.** What about the Activity [9] of the same compound?
**A.** Its Activity is “Non-Toxic”.

**Q.** What about the Activity [10] of the same compound?
**A.** The Activity was “Active”.

**Q.** And the Activity [11]?
**A.** The Activity was 1.1%.

**Q.** And the Activity [12]?
**A.** Its Activity is 30.2%.

**Q.** And the Activity [13]?
**A.** Its Activity is 7%.

**Q.** What about the viability at 20 µM [14] of the same compound?
**A.** Its viability at 20 µM is 126%.

**Q.** And the Papp at 16 h, 100 ug/ml [15]?
**A.** Its Papp at 16 h, 100 ug/ml is 14.3 ×10⁻⁶ cm/s.

**Q.** What about the Activity [16] of the same compound?
**A.** Its Activity is 25.1%.

**Q.** And the Activity [17]?
**A.** Its Activity is 25.8%.

**Q.** And the viability at 40 µM [18]?
**A.** The viability at 40 µM was 90.8%.

**Q.** And the Activity [19]?
**A.** The Activity was “Dose-dependent effect”.

**Q.** And the viability at 20 µM [20]?
**A.** The viability at 20 µM was 57.8%.

**Q.** And the Activity [21]?
**A.** The Activity was 9.3%.

**Q.** What about the viability at 5 µM [22] of the same compound?
**A.** The viability at 5 µM was 69.3%.

**Q.** And the Activity [23]?
**A.** The Activity was 1.9%.

**Q.** And the Activity [24]?
**A.** The Activity was 0.3%.

**Q.** What about the viability at 10 µM [25] of the same compound?
**A.** Its viability at 10 µM is 70.7%.

**Q.** What about the Activity [26] of the same compound?
**A.** Its Activity is 1.8%.

**Q.** What about the viability at 20 µM [27] of the same compound?
**A.** Its viability at 20 µM is 87.8%.
